Drawing on ChEMBL document CHEMBL4513216, “Probing the Open Global Health Chemical Diversity Library for Multistage-Active Starting Points for Next-Generation Antimalarials” (ACS Infect Dis, 2020), this text covers cytotoxicity for 97 molecules.

Each structure is given as a SMILES string.

This series can be described thus: Toxicity liver stage against HepG2, at 10uM. The following applies: human, HepG2-A16-CD81EGFP cells; read-out: INHIBITION
Format: cell-based. The arrangement: test concentration 10 uM, cell line HepG2-A16-CD81EGFP. The essentials:
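Uninfected HepG2-A16-CD81EGFP cells, 3 × 10^3 per well, 1536-well, plated on prespotted compound at 10 μM final, parasite-free screening media added to match infected plates; puromycin 10 μM positive, DMSO 0.5% negative; run in parallel with 48 h PbLuc assay at 37 °C, 5% CO2; viability by CellTiter-Glo luminescence, normalized to controls.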
Take `O=C(Cc1ccc(O)c(Cl)c1)N1CCN(CC2CC2)[C@@H]2CS(=O)(=O)C[C@@H]21`: the cytotoxicity at 10 µM came out at 5.84%.

For `O=C(Cc1ccc(F)cc1)N1C[C@H]2CCN[C@H]2C1`, the cytotoxicity at 10 µM is 2.26%.

Regarding `CC(C)n1nc2c(cc1=O)CN(Cc1nnc(C3CC3)o1)CC2`, the cytotoxicity at 10 µM was -18.8%.

As for `CCc1nc2c(c(N3CCOCC3)n1)CCN(C(=O)c1ccon1)CC2`, the cytotoxicity at 10 µM came out at 10.6%.

Consider `CCN1CCN(C(=O)Cn2nc(C(F)(F)F)c(Br)c2C2CC2)CC1`, for which the cytotoxicity at 10 µM is -8.78%.

In the case of `Cn1ccnc1SC1CCc2ccccc2NC1=O` (configuration not stated), the cytotoxicity at 10 µM is -8.75%.

On to `CC(C)Nc1nc2c(c(NC3CC3)n1)CN(C(=O)Cc1ccsc1)CC2`, for which the cytotoxicity at 10 µM is 10.4%.

Regarding `O=C(NCc1nncn1C1CCCCC1)C1COc2ccccc2O1` (configuration not stated), the cytotoxicity at 10 µM came out at 2.83%.

Turning to `COc1ccc(Cc2noc(-c3ccc(NC(C)CO)nc3)n2)cc1` (configuration not stated), the cytotoxicity at 10 µM was -3.06%.

As for `COCC1(NC(=O)C(c2ccc(F)cc2)N(C)C)CCCC1` (configuration not stated), the cytotoxicity at 10 µM is -44.9%.

As for `CN(C)c1cc(C(=O)N2CCN(c3nccs3)CC2)ccn1`, the cytotoxicity at 10 µM was -10.8%.

`COc1ccc(CNCCc2cccc(C(N)=O)c2)cc1C`: the cytotoxicity at 10 µM is -6.81%.

As for `O=C1CC(NS(=O)(=O)c2ccc(Br)cc2)CN1` (configuration not stated), the cytotoxicity at 10 µM is -0.154%.

Turning to `CN(C)c1ncccc1NC(=O)COC1CCCC1`, the cytotoxicity at 10 µM stood at 0.189%.

With `COc1ncccc1CNC(=O)Nc1cccnc1N1CCCC1`, the cytotoxicity at 10 µM was -10.4%.

For `CCNC(=O)[C@@H]1C[C@H](NC(=O)c2cc(=O)[nH]c3ccc(C)cc23)CN1C`, the cytotoxicity at 10 µM is 7.44%.

Turning to `C[C@H](O)c1cnn(-c2ccccc2)c1`, the cytotoxicity at 10 µM is 0.503%.

In the case of `COc1ccccc1CN1CC(OC)CN(C(=O)CC(C)C)CC1=O` (configuration not stated), the cytotoxicity at 10 µM was -3.3%.

Regarding `CCOC[C@]12COC[C@H]1CN(Cc1ccc3c(c1)OCO3)C2`, the cytotoxicity at 10 µM was -119%.

For `COCCN1CCCC2(CCN(C(=O)c3cnc(O)cn3)C2)C1=O` (configuration not stated), the cytotoxicity at 10 µM is 0.0942%.

As for `CCOCc1cccc(S(=O)(=O)Nc2ccn(CC)n2)c1`, the cytotoxicity at 10 µM stood at 4.84%.

In the case of `O=C1NC2(CCN(CC(=O)N3CCOCC3)CC2)Nc2ccccc21`, the cytotoxicity at 10 µM is -1.71%.

With `N#CC1(NC(=O)CNCCn2cccn2)CCCCC1`, the cytotoxicity at 10 µM is -7.5%.

As for `O=C(c1ccccc1F)N1CC[C@@H]2CN(c3ncccn3)CCO[C@@H]2C1`, the cytotoxicity at 10 µM was -78.1%.

Regarding `O[C@@]1(c2ccccn2)CC[C@H]2CN(Cc3cccc(Cl)c3Cl)C[C@H]21`, the cytotoxicity at 10 µM is 0.256%.

On to `COCC(=O)N1CCCN(Cc2cc(C(C)C)no2)CC1`, for which the cytotoxicity at 10 µM worked out at 5.97%.

With `Fc1ccc(CN2CCC(c3nccnc3-n3ccnc3)CC2)cc1`, the cytotoxicity at 10 µM is -0.259%.

With `N#Cc1ccc(CN2CCCC(Cn3cncn3)C2)c(F)c1` (configuration not stated), the cytotoxicity at 10 µM was found to be 0.762%.

As for `CCCN(CCC)C(=O)CN1CCCC1C(=O)N(C)C` (configuration not stated), the cytotoxicity at 10 µM was found to be 7.42%.

With `O=C(Nc1ccncc1)N(CCO)Cc1ccsc1`, the cytotoxicity at 10 µM was -3.98%.

For the molecule `Fc1cccc2[nH]c(CN3CCn4c(nnc4C4CC4)C3)nc12`, the cytotoxicity at 10 µM is -5.07%.

Regarding `CC(C)n1cnc(-c2nc(C(=O)NC3CC3)c3ccccn23)c1`, the cytotoxicity at 10 µM was -102%.

As for `Oc1nc(N2CCOCC2)nc2c1CCN(Cc1ccccc1)CC2`, the cytotoxicity at 10 µM was -4.03%.

For `CCC(C)(NCC(=O)Nc1ccccc1)c1nc(C)cs1` (configuration not stated), the cytotoxicity at 10 µM is -8.66%.

Take `O=C(Cc1ccc2c(c1)OCC2)Nc1nn[nH]n1`: the cytotoxicity at 10 µM came to 0.548%.

With `c1cncc(N2CCCC3(CCN(CCN4CCCC4)CC3)C2)c1`, the cytotoxicity at 10 µM is -2.95%.

As for `Cc1cnn(C2CCCN(C(=O)CCc3c(C)noc3C)C2)c1` (configuration not stated), the cytotoxicity at 10 µM was -17.2%.

In the case of `CCn1c(C2CCN(C(=O)c3cc(Cl)no3)CC2)nn(C)c1=O`, the cytotoxicity at 10 µM is -10.5%.

In the case of `CCc1ccc2nc(-c3cnn(C)c3)cc(C(=O)N3CCCC3)c2c1`, the cytotoxicity at 10 µM turned out to be 0.753%.

Regarding `O=C(NCc1ccco1)[C@@H]1CCO[C@@H]2CCN(C3CCOCC3)C[C@H]21`, the cytotoxicity at 10 µM is -74.9%.

For the molecule `OCCNC1CCc2cc3c(cc21)OCCO3` (configuration not stated), the cytotoxicity at 10 µM is -5.82%.

`CN1CCN(Cc2ccc(F)cc2)Cc2cccnc21`: the cytotoxicity at 10 µM is -80.2%.

For the molecule `CC(C)c1cc(=O)[nH]c(-c2ccccc2CN2CCCCCC2)n1`, the cytotoxicity at 10 µM was -2.1%.

Consider `COc1cc(C(=O)NCC2CCCN(Cc3ccco3)C2)ccn1` (configuration not stated), for which the cytotoxicity at 10 µM is -3.94%.

Take `Cc1nc(CN2CCCN(CCCc3ccccc3)CC2)no1`: the cytotoxicity at 10 µM amounted to 11.3%.

With `COCCCNS(=O)(=O)c1cc(Br)sc1C`, the cytotoxicity at 10 µM is -6.14%.

As for `COC1CCN(CCNC(=O)NC(C)c2ccc(F)c(F)c2)CC1` (configuration not stated), the cytotoxicity at 10 µM was determined as 9.88%.

`CCOc1ccc(CNC(=O)N(C)Cc2ncnn2C)cc1C`: the cytotoxicity at 10 µM is -16%.

Regarding `COc1cc(C2CC(=O)Nc3c2nc2n3CCCC2)ccc1O` (configuration not stated), the cytotoxicity at 10 µM was -4.27%.

As for `O=S(=O)(NCCn1cc(C2CCCNC2)nn1)c1ccc(Cl)cc1` (configuration not stated), the cytotoxicity at 10 µM is -17.1%.

`CCCn1cc2c(C(F)F)cc(SCC(=O)O)nc2n1`: the cytotoxicity at 10 µM was -10.9%.

Turning to `Cc1cc(C)c(CNC(=O)N2CCCC2c2cc(C)on2)c(=O)[nH]1` (configuration not stated), the cytotoxicity at 10 µM was found to be 1.1%.

For the molecule `COc1ccc(C(=O)Nc2c(C)nc3cccc(C)n3c2=O)cc1`, the cytotoxicity at 10 µM amounted to 8.1%.

On to `Cc1nn2cccnc2c1C(=O)N1CCCC(Nc2ccccc2)C1` (configuration not stated), for which the cytotoxicity at 10 µM is 5.82%.

Consider `Fc1cccc2ncnc(NCCCc3ccncc3)c12`, for which the cytotoxicity at 10 µM worked out at 7.02%.

With `Cc1cc(C)n(CCNc2ncnc3c2NC(=O)CN3)n1`, the cytotoxicity at 10 µM amounted to 6.61%.

As for `CCc1n[nH]c(C(=O)NCCn2nccc2C)c1C`, the cytotoxicity at 10 µM was -7.28%.

`COc1ccc(CCNC(=O)NCc2cccc(C(N)=O)c2)cc1OC`: the cytotoxicity at 10 µM turned out to be 11.8%.

As for `CC(c1nc(C2CC2)no1)N1CCN(Cc2ccccc2F)CC1` (configuration not stated), the cytotoxicity at 10 µM amounted to 1.03%.

Consider `COc1cccc(C(C)Nc2ncnc3c2NC(=O)CN3)c1` (configuration not stated), for which the cytotoxicity at 10 µM was found to be 9.76%.

`Cc1cnc(CNC(=O)CC2CCc3ccccc32)cn1` (configuration not stated): the cytotoxicity at 10 µM was -0.862%.

As to `O=C(NCCNc1cnccn1)N1CC=C(c2ccccc2)CC1`, the cytotoxicity at 10 µM was 6.39%.

For `CC(C)(C)C1SCC(=O)Nc2c1c(O)nn2C1CCCCC1` (configuration not stated), the cytotoxicity at 10 µM was -16.7%.

As to `CN(C)C(=O)c1cn2cc(-c3cccc(Cl)c3)n(CC3CC3)c(=O)c2n1`, the cytotoxicity at 10 µM was -1.62%.

For the molecule `Cn1cc(CN2C[C@@H](F)[C@@H](OCc3nc4cnccc4[nH]3)C2)cn1`, the cytotoxicity at 10 µM came out at 6.88%.

For `Cc1cc(C)n(C2=NC(NCCC(C)C)c3c(sc4c3CCCC4)N2)n1` (configuration not stated), the cytotoxicity at 10 µM stood at 25%.

As to `Cc1nsc(NC(=O)N2CCCC2C)n1` (configuration not stated), the cytotoxicity at 10 µM was -38.7%.

Regarding `CN(C)C(=O)C1CSCN1C(=O)CCc1ccco1` (configuration not stated), the cytotoxicity at 10 µM is -6.53%.

`COC(=O)c1cccn1C1CCN(CC(=O)NC2CCCCC2)CC1`: the cytotoxicity at 10 µM is -8.21%.

For `CN(C)C(=O)c1cn[nH]c1C1CCCN1Cc1c[nH]cn1` (configuration not stated), the cytotoxicity at 10 µM is -3.3%.

In the case of `COCCN1C(=O)CCC12CCC(NCc1nccs1)CC2` (configuration not stated), the cytotoxicity at 10 µM turned out to be 7.01%.

Consider `CNc1nc(C)c(C(=O)NCC(C)(C)N2CCCCC2)s1`, for which the cytotoxicity at 10 µM was found to be 2.79%.

For `CC1N(CC2CC2)C(=O)COC12CCN(C(=O)c1ccncc1)CC2` (configuration not stated), the cytotoxicity at 10 µM is -13.7%.

Take `COCCN(C)C(C)c1cccc(S(N)(=O)=O)c1` (configuration not stated): the cytotoxicity at 10 µM is -28%.

In the case of `COCCc1noc(CN2CCCCC2Cn2cncn2)n1` (configuration not stated), the cytotoxicity at 10 µM was -1.9%.

For the molecule `CC(C)CCC(=O)N1C[C@H]2CCN[C@H]2C1`, the cytotoxicity at 10 µM worked out at 2.82%.

Consider `CCCN(CCC)C(=O)CN(C)C1CCc2ccccc21` (configuration not stated), for which the cytotoxicity at 10 µM is -6.63%.

For the molecule `COCCNc1cc(-c2ccccc2C(=O)O)c2cc[nH]c2n1`, the cytotoxicity at 10 µM is 2.13%.

`CC(=O)N1CCO[C@@H]2CN(S(=O)(=O)C3CC3)CC[C@@H]2C1`: the cytotoxicity at 10 µM was -112%.

Regarding `CC(C)[C@H](N)c1nnc(SCC(=O)Nc2ccc(Br)cc2)o1`, the cytotoxicity at 10 µM is -5.15%.

Take `c1coc(CN2CCCn3c(nnc3Cn3cccc3)C2)c1`: the cytotoxicity at 10 µM is -0.314%.

In the case of `COc1ccc(CN2C[C@H]3CN(Cc4ccncc4)C(=O)[C@H]3C2)cc1`, the cytotoxicity at 10 µM amounted to 4.35%.

With `Cc1n[nH]c(C2CN(Cc3ncc(C(C)C)o3)CCO2)n1` (configuration not stated), the cytotoxicity at 10 µM is -6.32%.

In the case of `CN(Cc1cn2ccccc2n1)C1CCCN(c2cccnn2)C1` (configuration not stated), the cytotoxicity at 10 µM is -9.78%.

Consider `CN1CCN(C)C2(CCN(Cc3ccc(C4CCCCO4)o3)CC2)C1` (configuration not stated), for which the cytotoxicity at 10 µM was determined as 0.0773%.

Take `CC(C)Nc1cc(N2CCC(n3cc(CCO)nn3)CC2)ncn1`: the cytotoxicity at 10 µM was determined as 16.3%.

Take `CCn1c(C)nnc1CN(C)C1CCN(CCn2cccn2)C1` (configuration not stated): the cytotoxicity at 10 µM came out at 1.49%.

For the molecule `CNCC(=O)N1CCCC1c1n[nH]cc1-c1ccccc1F` (configuration not stated), the cytotoxicity at 10 µM is -0.136%.

For `O=C(C[C@@H]1COC[C@H]2CN(C(=O)c3cccnc3)C[C@@H]12)N1CCCC1`, the cytotoxicity at 10 µM is -118%.

On to `CCCNC(=O)NCc1nc(C)c(C)o1`, for which the cytotoxicity at 10 µM was 5.19%.

For the molecule `COc1nc2c(cc1C(=O)N1CCCOC(CN3CCCC3)C1)CCC2` (configuration not stated), the cytotoxicity at 10 µM is -48.8%.

As for `O=C(Cc1cccs1)N1C[C@@H]2COC[C@]2(COc2cccnc2)C1`, the cytotoxicity at 10 µM was -21.1%.

Take `COc1ccc(-c2nc(CN3CCc4cnc(C)nc4C3)no2)cc1`: the cytotoxicity at 10 µM is -7.1%.

On to `Cc1ccccc1C(Nc1ncnc2c1CCNC2)c1ccccc1` (configuration not stated), for which the cytotoxicity at 10 µM is 7.78%.

Regarding `Cc1cnn(CC2CCCN2Cc2coc(-c3ccc(F)cc3)n2)c1` (configuration not stated), the cytotoxicity at 10 µM was -0.953%.

Consider `CN(C)c1nccc(-c2c[nH][nH]c2=O)n1`, for which the cytotoxicity at 10 µM was -1.25%.

As for `CCCn1nnnc1CSCc1cn2c(C)cccc2n1`, the cytotoxicity at 10 µM came to 8%.
